Hits are enriched below; roughly 0.77% of the tested compounds scored in any of these assays.
mIAP activ = activators of mouse IAP, primary screen, biochemical, luminescence, uHTS | AID 2805, 2010 | 330,000 tested, 0.24% active | activation factor at 10 µM | muIAP, CDP-Star luminescence, 30 min; stronger effect = higher value; 1 = vehicle-only enzyme signal, 0 = enzyme-free wells;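 active means activation factor of at least 2 at 20 µM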
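Assay system: mouse IAP enzyme / Compound: DMSO-dissolved test compounds / Timing: 30 min, room temperature / Measured by: luminescence from enzymatic CDP-Star hydrolysis / Control set: DMSO-only wells, enzyme-free buffer wells as negative control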
hIAP activ = human IAP activators, primary screen, biochemical, luminescence, uHTS; activation factor at 10 µM; 330,000 tested, 0.16% active; Intestinal-type alkaline phosphatase (Homo sapiens), P09923; purified human IAP, CDP-Star luminescence, 30 min; stronger effect = higher value; 1 = vehicle-only enzyme, 0 = enzyme-free background;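 active means activation factor of the enzyme at least 2-fold when tested at 20 µM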
Target sequence (P09923 whole entry, looked up): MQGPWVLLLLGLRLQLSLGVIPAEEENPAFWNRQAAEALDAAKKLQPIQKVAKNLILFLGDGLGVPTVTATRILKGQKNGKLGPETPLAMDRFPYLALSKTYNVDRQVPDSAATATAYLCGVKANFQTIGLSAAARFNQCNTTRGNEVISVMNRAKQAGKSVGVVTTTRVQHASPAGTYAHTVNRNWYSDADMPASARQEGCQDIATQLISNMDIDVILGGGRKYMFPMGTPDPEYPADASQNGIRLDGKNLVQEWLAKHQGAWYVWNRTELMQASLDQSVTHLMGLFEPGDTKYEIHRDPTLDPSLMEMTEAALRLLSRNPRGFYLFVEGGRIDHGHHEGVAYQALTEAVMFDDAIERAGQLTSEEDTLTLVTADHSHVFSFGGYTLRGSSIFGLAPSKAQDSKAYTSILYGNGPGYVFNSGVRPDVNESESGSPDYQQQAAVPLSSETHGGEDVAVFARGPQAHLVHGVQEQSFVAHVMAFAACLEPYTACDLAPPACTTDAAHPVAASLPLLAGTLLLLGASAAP
bIAP inh = bovine intestinal alkaline phosphatase inhibitors, primary screen, selectivity assay for TNAP inhibitor project, biochemical, bovine IAP, CDP-star luminescence; 190,000 tested, under 10 active; purified bovine IAP, 30 min; inhibition, % at 20 µM; AID 1019, 2008; alkaline phosphatase, intestinal [Bos taurus];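 active means over 50% inhibition of intestinal alkaline phosphatase at 20 µM in the single-dose screen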
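System: purified bovine intestinal alkaline phosphatase (IAP) enzyme; Input: IAP diluted 1/65,000,000 in the well; Measured by: CDP-star luminescence signal; Compound dosing: 20 µM single dose; Incubation: 30 min reaction at room temperature.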
hIAP inh = human IAP inhibitors, primary screen, biochemical, luminescence, uHTS | inhibition, % at 10 µM | Intestinal-type alkaline phosphatase (Homo sapiens), P09923 | 330,000 tested, 0.12% active | purified IAP, CDP-Star luminescence, 30 min;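 active means inhibition reaching a set limit with compound at 10 µM in the primary screen, cut at about 35% in these data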;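 further: plate controls were DMSO wells with enzyme for no effect and no-enzyme buffer wells for full effect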
mIAP block = inhibitors of mouse IAP, primary screen, biochemical, luminescence, uHTS; 330,000 tested, 0.2% active; AID 2806, 2010; intestinal alkaline phosphatase [Mus musculus]; purified mouse IAP, CDP-Star luminescence, 30 min; inhibition, % at 10 µM;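 active means inhibition of at least 40% at 10 µM in the primary screen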;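 further: plate controls were DMSO with enzyme for no effect and no enzyme wells for full effect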
bIAP activator = bovine intestinal alkaline phosphatase activators, primary screen, biochemical, bovine IAP, CDP-star luminescence | activation factor at 20 µM | 200,000 tested, 0.17% active | purified bovine IAP, 30 min; stronger effect = higher value; fold of DMSO-control signal, blank-subtracted | alkaline phosphatase, intestinal [Bos taurus];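 active means activation factor of 2 or more at 20 µM, a signal rise over negative controls twice the positive control's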
hIAP act confirm = human IAP activators, confirmation, biochemical, luminescence, single concentration, uHTS hits; shares compounds with hIAP activ; purified IAP, CDP-Star luminescence, 30 min; stronger effect = lower value; 880 tested, 10% active; activation (%Activity, negative = activation), % at 8.3 µM;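 active means at least twofold enzyme activation in any of six single-dose repeats, which the averaged readout prints as negative percent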
* = called active by the depositor; · = no result shown.

SMILES	mIAP activ	hIAP activ	bIAP inh	hIAP inh	mIAP block	bIAP activator	hIAP act confirm
COc1ccc(NC(=O)/C(C#N)=C\c2cc(C)n(-c3ccc4c(c3)OCO4)c2C)cc1	0.86	2.1*	9	-108	14	0.9	-56
CN1/C(=C/c2cccc[n+]2CCO)Sc2ccccc21	1	0.63	·	37*	0	·	11
O=S(=O)(Nc1ccc2c(c1)OCCO2)c1ccc(Br)s1	0.94	2.1*	12	-106	6	0.9	4
CCCCCC(=O)Cc1cc(O)cc2c1C(=O)Oc1cc(O)c(C(=O)O)c(CCCCC)c1O2	0.79	0.6	·	40*	21	·	-40
CC(=O)Nc1ccc(NC(=O)C(C)OC(=O)c2ccc3[nH]c(C)c(C)c3c2)cc1 (configuration not stated)	1.2	0.97	·	2	-21	·	·
CCCCNc1nc(Nc2ccc(C)c(Cl)c2)c2cnn(C)c2n1	1.3	1	·	-4	-27	·	·
O=C(Nc1ccc(N2CCOCC2)c(Cl)c1)c1ccc(-n2cnnc2)cc1Cl	1	1	·	-2	-1	·	·
O=C(Cn1c(CSc2ccccc2)nc2ccccc21)Nc1ccccc1	·	·	-8	·	·	1.1	·
Cc1cc(=O)oc(C)c1C(=O)NNC(=O)C1(C)CC1Br (configuration not stated)	1.1	1.1	·	-8	-8	·	·
Cc1ccn2cc(-c3ccc(O)c(O)c3)nc2c1	0.6	0.6	·	40*	40	·	-69
CCOc1cccc(/C=N/NC(=O)c2cc(C3CC3)[nH]n2)c1O	0.91	2.5*	·	-147	9	·	-12
CN1CCN(CCCc2c3c(cc4c2CCC4)CCC3)CC1	1.1	0.76	-6	24	-9	1.1	·
Cc1[nH]n(-c2nc(-c3ccccc3)cc(=O)[nH]2)c(=O)c1CCO	0.88	0.38	35	62*	12	0.6	47
CC(=O)Nc1ccc(S(=O)(=O)N(C)CC(=O)NNC(=O)Cc2nc3ccccc3n2C)cc1	1.1	2.3*	·	-130	-6	·	-50
O=C(Cn1nnc2ccccc2c1=O)NCCc1ccc(Cl)cc1Cl	0.91	0.63	14	37*	9	0.9	8
Cn1cc(C(=O)C(F)(F)F)c2ccccc21	0.95	1.2	-3	-24	5	1	·
CC(C)N(Cc1nc2ccccc2[nH]1)C(C)C	1	0.91	3	9	-1	1	·
O=C(Nc1cccc(C(=O)Nc2cccc(Br)c2)c1)c1ccccc1	1	1	·	-4	-3	·	·
CCOc1ccc(OCCC(=O)NNC(=O)c2ccncc2)cc1	1.1	0.91	·	9	-5	·	·
O=C(NCC(F)(F)F)Nc1cccnc1	1.1	0.46	10	54*	-11	0.9	7
COc1cccc(NC(=O)NCC2CCN(Cc3ccc(F)cc3)CC2)c1	2	1.4	·	-36	-96	·	·
COc1ccc(-c2c(C)n([O-])c3c([n+]2=O)CCCC3)cc1	0.99	2.2*	1	-122	1	1	5
CC(=O)Nc1ccc(SCC(=O)NNC(=O)CN(C)S(=O)(=O)c2ccc(C)cc2)cc1	1	1.1	·	-8	0	·	·
CCc1ccc(-n2c(SCC(=O)Nc3cc(C)[nH]n3)nc3[nH]ncc3c2=O)cc1	0.94	2.2*	-63	-118	6	1.6	-5
Cc1nc2c3ccccc3nc(NNC(=O)CCC(=O)N3CCCC(C)C3)n2n1 (configuration not stated)	0.86	2.5*	·	-154	14	·	-42*
